Test results as given in paper PMC6591795 (ChemistryOpen, 2019).
Read-outs that look alike come from different tables or passages of the source.

Tests used:
GTB [1] = biological target: T1, GTB (Homo sapiens, UniProt P16442, G235S/G268A/L266M/R176G); assay: methyl TROSY CSP titration, TITAN lineshape analysis; assay type: binding; details: for Kd: K D
T1 sequence (P16442 64-354 R176G/G235S/L266M/G268A limits assumed): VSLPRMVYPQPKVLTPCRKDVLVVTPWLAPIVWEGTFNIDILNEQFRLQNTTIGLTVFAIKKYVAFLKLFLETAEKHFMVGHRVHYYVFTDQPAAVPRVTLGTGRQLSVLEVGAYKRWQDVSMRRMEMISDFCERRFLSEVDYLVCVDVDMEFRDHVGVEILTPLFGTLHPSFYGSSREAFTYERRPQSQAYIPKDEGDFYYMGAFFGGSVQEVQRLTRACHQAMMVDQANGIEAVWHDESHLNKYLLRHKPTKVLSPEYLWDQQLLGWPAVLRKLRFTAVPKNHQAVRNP
Summary of the method: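 Enzyme expressed in D₂O-based M9 minimal medium with ¹³C-methyl precursors, IPTG-induced, and purified by cation-exchange and UDP-affinity chromatography. Ligand titrated at constant protein concentration, with a 2D [¹³C,¹H] HMQC at each point. Kd and koff from a global multi-peak TITAN two-state fit; apo parameters fixed from the ligand-free spectrum; 200-run bootstrap residual resampling.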

GTB [2] = biological target: T1, GTB; details: read-out: KD from ITC; UDP binding to GTB:H-Dis; cited from earlier work
[3] = GTB in presence of saturating B-Tris
[4] = GTB in presence of saturating H-Dis
[5] = GTB in presence of saturating H-Tris I
[6] = GTB in presence of saturating H-Tris II
[7] = GTB in presence of saturating H-Tris III
[8] = GTB in presence of saturating H-Tris IV
[9] = GTB in presence of saturating H-Tris V
[10] = GTB in presence of saturating H-Tris VI
[11] = apo GTB, donor-type ligands, Mg2+, 298 K

koff (GTB [1]; [3]): 18 ± 1 s⁻¹ | kon (GTB [1]; [3]): 28000 M⁻¹ s⁻¹ | koff (GTB [1]; [4]): 2.6 ± 0.3 s⁻¹ | kon (GTB [1]; [4]): 25000 M⁻¹ s⁻¹ | off-rate constant koff (GTB [1]; GTB in presence of saturating H-Dis, from titration analysis (Table 3)): 2.6 Hz | koff (GTB [1]; [5]): 2.2 ± 0.2 s⁻¹ | kon (GTB [1]; [5]): 58000 M⁻¹ s⁻¹ | koff (GTB [1]; [6]): 1.7 ± 0.3 s⁻¹ | kon (GTB [1]; [6]): 280000 M⁻¹ s⁻¹ | koff (GTB [1]; [7]): 3.6 ± 0.5 s⁻¹ | kon (GTB [1]; [7]): 120000 M⁻¹ s⁻¹ | koff (GTB [1]; [8]): 12 ± 1 s⁻¹ | kon (GTB [1]; [8]): 190000 M⁻¹ s⁻¹ | koff (GTB [1]; [9]): 3.4 ± 0.3 s⁻¹ | kon (GTB [1]; [9]): 120000 M⁻¹ s⁻¹ | koff (GTB [1]; [10]): 2.2 ± 0.2 s⁻¹ | kon (GTB [1]; [10]): 69000 M⁻¹ s⁻¹ | kon multiplied by the UDP concentration (comparable to kAB) (GTB [1]; GTB saturated with H-Dis, kon=2.5×10^4 M^−1s^−1 times 250 μM UDP): ca. 6.3 Hz | Kd (GTB [1]; [3]): 660 ± 10 µM | Kd (GTB [1]; [4]): 103 ± 2 µM | Kd (GTB [1]; [5]): 38 ± 1 µM | Kd (GTB [1]; [6]): 6 ± 1 µM | Kd (GTB [1]; [7]): 29 ± 1 µM | Kd (GTB [1]; [8]): 65 ± 2 µM | Kd (GTB [1]; [9]): 31 ± 1 µM | Kd (GTB [1]; [10]): 32 ± 1 µM | Kd (GTB [1]; [11]): 161 ± 3 µM | koff (GTB [1]; [11]): 243 ± 7 s⁻¹ | kon (GTB [1]; [11]): 1.5e+06 M⁻¹ s⁻¹
Structure (SMILES): O=c1ccn([C@@H]2O[C@H](COP(=O)(O)OP(=O)(O)O)[C@@H](O)[C@H]2O)c(=O)[nH]1 [UDP, uridine diphosphate]
Kd (GTB [2]): 27 µM
